Data from ChEMBL document CHEMBL1149311, “Synthesis and antitumor activity of methyltriazene prodrugs simultaneously releasing DNA-methylating agents and the antiresistance drug O(6)-benzylguanine” (J Med Chem, 2004).

Tests used:
SF-268 [1] = experiment: Antitumor activity against human SF268 cells at 50 uM relative to control; format: functional
How it was run: (§1)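 Tested in the NCI three-cell-line one-dose primary anticancer prescreen. The read-out is growth as % of untreated control cells (100%) at 50 μM.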

NCI-H460 [2] = experiment: Antitumor activity against human NCI-H460 cells at 50 uM relative to control; format: functional; how it was run: as §1
[3] = Half life of hydrolysis in deuterated phosphate buffer at pD 7.8; conditions: pH 7.8
MCF7 [4] = experiment: Antitumor activity against human MCF7 cells at 50 uM relative to control; format: functional; how it was run: as §1
SF-268 [5] = experiment: Antitumor activity against human SF268 cells at 100 uM relative to control; format: functional
How it was run: (§2)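 NCI three-cell-line one-dose primary anticancer prescreen at 100 µM. Growth is expressed as % of untreated control cells, with the control taken as 100%.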

MCF7 [6] = experiment: Antitumor activity against human MCF7 cells at 100 uM relative to control; format: functional; how it was run: as §2
NCI-H460 [7] = experiment: Antitumor activity against human NCI-H460 cells at 100 uM relative to control; format: functional; how it was run: as §2
NCI [8] = experiment: Antitumor activity against NCI human melanoma cell line panel; format: functional, cell-based
How it was run: (§3)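 Tested in the NCI in vitro disease-oriented human tumor cell screen. The endpoints are IC50 (molar concentration giving 50% growth inhibition), TGI (total growth inhibition) and LC50 (50% net cell death). The maximal concentration tested was 100 μM. Subpanel values are means of several individual cell lines.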

carcinoma cell line = experiment: Antitumor activity against human NCI ovarian carcinoma cell line panel; format: functional, cell-based; how it was run: as §3
NCI [9] = experiment: Antitumor activity against human NCI colon cancer cell line panel; format: functional, cell-based; how it was run: as §3
NCI [10] = experiment: Antitumor activity against human NCI leukemia cell line panel; format: functional, cell-based; how it was run: as §3
NCI [11] = experiment: Antitumor activity against human NCI CNS cancer cell line panel; format: functional, cell-based; how it was run: as §3
NCI [12] = experiment: Antitumor activity against human NCI renal cancer cell line panel; format: functional, cell-based; how it was run: as §3
NCI [13] = experiment: Antitumor activity against human NCI breast cancer cell line panel; format: functional, cell-based; how it was run: as §3
[14] = system: Non-small cell lung cancer cell line; experiment: Antitumor activity against human NCI non-small cell lung cancer cell line panel; format: functional, cell-based; how it was run: as §3
NCI [15] = experiment: Antitumor activity against human NCI prostate cancer cell line panel; format: functional, cell-based; how it was run: as §3

Structure (SMILES)	half-life ([3]; deuterated phosphate buffer) [h]	Activity (SF-268 [5]) [%]	Activity (MCF7 [6]) [%]	Activity (NCI-H460 [7]) [%]	further results
COC(=O)c1ccc(OC(=O)N(C)/N=N/c2nc(OCc3ccccc3)c3nc[nH]c3n2)cc1	2.45	–	–	–	Activity (SF-268 [1]): 107%; Activity (NCI-H460 [2]): 53%; Activity (MCF7 [4]): 116%
CCOC(=O)N(C)/N=N/c1nc(OCc2ccccc2)c2nc[nH]c2n1	58.3	91	103	90	–
CN(/N=N/c1nc(OCc2ccccc2)c2nc[nH]c2n1)C(=O)c1cccnc1	8.83	–	–	–	–
CC(=O)N(C)/N=N/c1nc(OCc2ccccc2)c2nc[nH]c2n1	58.3	78	99	89	–
CN(/N=N/c1nc(OCc2ccccc2)c2nc[nH]c2n1)C(=O)Oc1ccccc1	19.2	102	107	87	–
CN(/N=N/c1nc(OCc2ccccc2)c2nc[nH]c2n1)C(=O)c1ccc([N+](=O)[O-])cc1	16	–	–	–	–
CN(/N=N/c1nc(OCc2ccccc2)c2nc[nH]c2n1)C(=O)Oc1ccc(C(N)=O)cc1	6.42	–	–	–	–
CN(/N=N/c1nc(OCc2ccccc2)c2nc[nH]c2n1)C(=O)Oc1ccc(S(N)(=O)=O)cc1	2.82	–	–	–	–
CC(=O)Nc1ccc(OC(=O)N(C)/N=N/c2nc(OCc3ccccc3)c3nc[nH]c3n2)cc1	19.3	–	–	–	–
CN(/N=N/c1nc(OCc2ccccc2)c2nc[nH]c2n1)C(=O)c1ccccc1	38.3	79	107	93	–
Cn1nnc2c(C(N)=O)ncn2c1=O [TEMOZOLOMIDE]	–	–	–	–	IC50 (NCI [8]): 98 µM; IC50 (carcinoma cell line): 91 µM; IC50 (NCI [9]): 100 µM; IC50 (NCI [10]): 79 µM; TGI (NCI [10]): > 100 µM; CC50 (NCI [10]; read-out: LC50 (the source's name)): > 100 µM; half-life ([3]; buffer): 0.417 h; IC50 (NCI [11]): 93 µM; IC50 (NCI [12]): 98 µM; IC50 (NCI [13]): 100 µM; IC50 [14]: 100 µM; IC50 (NCI [15]): 100 µM
